Experimental data: ChEMBL document CHEMBL1122744, “2-Chloroethyl (methylsulfonyl)methanesulfonate and related (methylsulfonyl)methanesulfonates. Antineoplastic activity in vivo” (J Med Chem, 1984)

Assays:
[1] = tested on: Mus musculus; test: Median survival time of the untreated control groups, in which there are no 30-day survivors at dose 100 mg/kg in exp1; type: functional
[2] = tested on: Mus musculus; test: Median survival time of the treated control groups, in which there are no 30-day survivors at dose 100 mg/kg in exp1; type: functional
[3] = Ratio of median survival times for non-survivors at dose 50 mg/kg in exp1; type: functional; parameters: unit: %
Summary of the method: (§1)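 Mice were inoculated ip with 10^6 P388 leukemia cells on day 0. Groups of six (occasionally five) were dosed ip qd on days 1–5 with fresh suspensions; 30 mice served as untreated controls. Deaths were recorded daily up to day 60. T/C% compares the median survival of treated non-survivors (<60 days) with the control median. Medians used grouped data when there were no 30-day survivors, otherwise ungrouped data. t = toxic.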

[4] = tested on: Mus musculus; test: Change in weight by day 5, obtained by subtracting treated groups of animals minus control groups of animals at dose 25 mg/kg in exp1.; type: functional
Summary of the method: (§2)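 Mice were inoculated ip with 10^6 P388 leukemia cells on day 0, when treated and control mice weighed 19–22 g. Treatment was given ip once daily on days 1–5, within about 5 min of preparing the solution or suspension. Groups of six (occasionally five) were treated, with 30 untreated inoculated mice as controls. The day-5 weight change is the mean treated change minus the mean control change.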

[5] = tested on: Mus musculus; test: Mortality by day 5 expressed as number of mice died to the total treated at dose 100 mg/kg in exp1; 2/6; type: ADME, organism-based; parameters: dose 100 mg/kg; conditions: in vivo
[6] = tested on: Mus musculus; test: Median survival time of the treated control groups, in which there are no 30-day survivors at dose 50 mg/kg in exp1; type: functional
[7] = tested on: Mus musculus; test: Median survival time of the treated control groups, in which there are no 30-day survivors at dose 25 mg/kg in exp1; type: functional
[8] = tested on: Mus musculus; test: Change in weight by day 5, obtained by subtracting treated groups of animals minus control groups of animals at dose 100 mg/kg in exp1.; type: functional; summary of the method: as §2
[9] = tested on: Mus musculus; test: Mortality by day 5 expressed as number of mice died to the total treated at dose 100 mg/kg in exp1; 6/6; type: ADME, organism-based; parameters: dose 100 mg/kg; conditions: in vivo
[10] = tested on: Mus musculus; test: Median survival time of the untreated control groups, in which there are no 30-day survivors at dose 50 mg/kg in exp1; type: functional
[11] = tested on: Mus musculus; test: Mortality by day 5 expressed as number of mice died to the total treated at dose 50 mg/kg in exp1; 0/6; type: ADME, organism-based; parameters: dose 50 mg/kg; conditions: in vivo
[12] = Ratio of median survival times for non-survivors at dose 100 mg/kg in exp1; type: functional; parameters: unit: %; summary of the method: as §1
[13] = tested on: Mus musculus; test: Median survival time of the untreated control groups, in which there are no 30-day survivors at dose 25 mg/kg in exp1; type: functional
[14] = tested on: Mus musculus; test: Mortality by day 5 expressed as number of mice died to the total treated at dose 25 mg/kg in exp1; 0/6; type: ADME, organism-based; parameters: dose 25 mg/kg; conditions: in vivo
[15] = tested on: Mus musculus; test: Mortality by day 5 expressed as number of mice died to the total treated at dose 12 mg/kg in exp2; 1/6; type: ADME, organism-based; parameters: dose 12 mg/kg; conditions: in vivo
[16] = tested on: Mus musculus; test: Median survival time of the treated control groups, in which there are no 30-day survivors at dose 6 mg/kg in exp2; type: functional
[17] = Median survival time of the untreated control groups, in which there are no 30-day survivors at dose 12 mg/kg in exp2; type: functional
[18] = tested on: Mus musculus; test: Median survival time of the untreated control groups, in which there are no 30-day survivors at dose 6 mg/kg in exp1; type: functional
[19] = tested on: Mus musculus; test: Mortality by day 5 expressed as number of mice died to the total treated at dose 25 mg/kg in exp1; 6/6; type: ADME, organism-based; parameters: dose 25 mg/kg; conditions: in vivo
[20] = tested on: Mus musculus; test: Median survival time of the treated control groups, in which there are no 30-day survivors at dose 12 mg/kg in exp1; type: functional
[21] = tested on: Mus musculus; test: Change in weight by day 5, obtained by subtracting treated groups of animals minus control groups of animals at dose 12 mg/kg in exp1; type: functional; summary of the method: as §2
[22] = tested on: Mus musculus; test: Median survival time of the treated control groups, in which there are no 30-day survivors at dose 12 mg/kg in exp2; type: functional
[23] = tested on: Mus musculus; test: Median survival time of the untreated control groups, in which there are no 30-day survivors at dose 6 mg/kg in exp2; type: functional
[24] = tested on: Mus musculus; test: Mortality by day 5 expressed as number of mice died to the total treated at dose 6 mg/kg in exp1; 0/5; type: ADME, organism-based; parameters: dose 6 mg/kg; conditions: in vivo
[25] = Ratio of median survival times for non-survivors at dose 25 mg/kg in exp1; t= toxic; type: ADME, organism-based; parameters: dose 25 mg/kg; conditions: in vivo
[26] = tested on: Mus musculus; test: Median survival time of the treated control groups, in which there are no 30-day survivors at dose 6 mg/kg in exp1; type: functional
[27] = Ratio of median survival times for non-survivors at dose 25 mg/kg in exp2; t= toxic; type: ADME, organism-based; parameters: dose 25 mg/kg; conditions: in vivo
[28] = tested on: Mus musculus; test: Mortality by day 5 expressed as number of mice died to the total treated at dose 6 mg/kg in exp2; 0/6; type: ADME, organism-based; parameters: dose 6 mg/kg; conditions: in vivo
[29] = tested on: Mus musculus; test: Mortality by day 5 expressed as number of mice died to the total treated at dose 12 mg/kg in exp1; 0/6; type: ADME, organism-based; parameters: dose 12 mg/kg; conditions: in vivo
[30] = tested on: Mus musculus; test: Median survival time of the untreated control groups, in which there are no 30-day survivors at dose 12 mg/kg in exp1; type: functional
[31] = Ratio of median survival times for non-survivors at dose 6 mg/kg in exp1; type: functional
[32] = tested on: Mus musculus; test: Change in weight by day 5, obtained by subtracting treated groups of animals minus control groups of animals at dose 25 mg/kg in exp2; type: functional; summary of the method: as §2
[33] = Ratio of median survival times for non-survivors at dose 6 mg/kg in exp2; type: functional
[34] = Ratio of median survival times for non-survivors at dose 12 mg/kg in exp2; type: functional; summary of the method: as §1
[35] = tested on: Mus musculus; test: Change in weight by day 5, obtained by subtracting treated groups of animals minus control groups of animals at dose 12 mg/kg in exp2; type: functional; summary of the method: as §2
[36] = tested on: Mus musculus; test: Mortality by day 5 expressed as number of mice died to the total treated at dose 25 mg/kg in exp2; 4/6; type: ADME, organism-based; parameters: dose 25 mg/kg; conditions: in vivo
[37] = Ratio of median survival times for non-survivors at dose 12 mg/kg in exp1; type: functional; summary of the method: as §1
[38] = tested on: Mus musculus; test: Change in weight by day 5, obtained by subtracting treated groups of animals minus control groups of animals at dose 6 mg/kg in exp1.; type: functional; summary of the method: as §2
[39] = tested on: Mus musculus; test: Median survival time of the untreated control groups, in which there are no 30-day survivors at dose 25 mg/kg in exp2; type: functional
[40] = tested on: Mus musculus; test: Change in weight by day 5, obtained by subtracting treated groups of animals minus control groups of animals at dose 6 mg/kg in exp2; type: functional
Summary of the method: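 Mice were inoculated ip with 10^6 P388 leukemia cells on day 0 and weighed 19–22 g that day. Compound was given ip once daily on days 1–5, within about 5 min of preparing the solution or suspension, to groups of six (occasionally five). Thirty inoculated untreated mice served as controls. The value is the average weight change of treated mice minus that of controls on day 5.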

CS(=O)(=O)OCCBr
Median survival time [1]: 11.1
Median survival time [2]: 11.8
Ratio [3]: 110
Change in weight [4]: -0.7
Mortality [5]: 2
Median survival time [6]: 12.3
Median survival time [7]: 12
Change in weight [8]: -3
Mortality [9]: 6
Median survival time [10]: 11.1
Mortality [11]: 0
Ratio [12]: 106
Median survival time [13]: 11.1
Mortality [14]: 0

COS(=O)(=O)CS(C)(=O)=O
Mortality [15]: 1
Median survival time [16]: 13.4
Median survival time [17]: 10.7
Median survival time [18]: 10.7
Mortality [19]: 6
Median survival time [20]: 14
Change in weight [21]: -4.1
Median survival time [22]: 13.7
Median survival time [23]: 10.7
Mortality [24]: 0
Ratio [25]: Toxic
Median survival time [26]: 14.5
Ratio [27]: Toxic
Mortality [28]: 0
Mortality [29]: 0
Median survival time [30]: 10.7
Ratio [31]: 135
Change in weight [32]: -2.8
Ratio [33]: 125
Ratio [34]: 128
Change in weight [35]: -2.8
Median survival time [13]: 10.7
Mortality [36]: 4
Ratio [37]: 130
Change in weight [38]: 0
Median survival time [39]: 10.7
Mortality [14]: 0
Change in weight [40]: -0.8
